From PubChem BioAssay
hERG rescue = shields human hERG channel from block by proarrhythmic agents. activation (rescue from dofetilide block), less the hit threshold, % at 10 µM. Q12809. hit rate 0.51% among 310,000. AID 1511. CHO-hERG, FluxOR thallium flux, dofetilide IC70 present;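 active means activation above the mean of controls blocked by dofetilide plus 5 SD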;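 further: thallium influx through hERG after potassium depolarization seen as dye fluorescence rise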
KCNK9 block = human KCNK9 channel inhibition; Q9NPC2; HEK293 KCNK9, FluxOR thallium flux fluorescence; active compounds read low; B-score at 10 µM; hit rate 1.2% among 310,000;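 active means ratio B-score over 3 SD below the library mean, with starting fluorescence within 5 SD of its mean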;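 further: negative B-score means less thallium flux so channel inhibition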
Kir21 inh = Kir2.1 (mouse) channel inhibition. B-score at 10 µM. HEK293-Kir2.1, FluxOR thallium flux fluorescence; active compounds read low. hit rate 0.85% among 310,000;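 active means fluorescence ratio B-score at or below minus 3 SD of library scores, with starting-brightness B-score within 2 SD, cut at about -4.2 in these data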;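 further: channel flux triggered by added potassium and thallium sulfate stimulus; B-score of peak minus minimum fluorescence over baseline after thallium stimulus; more negative B-score means stronger Kir2.1 block with less thallium influx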
KCNK3 block = human KCNK3 channel inhibition, primary screen. CHO-KCNK3 thallium flux, FluxOR fluorescence; active compounds read low. AID 602410. B-score at 10 µM. O14649. hit rate 0.84% among 340,000;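 active means B-score under library mean minus 4 SD, starting fluorescence ratio at most library mean plus 5 SD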;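 further: more negative B-score means stronger inhibition of thallium flux through KCNK3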
KCNQ1 act = potentiates or activates the human KCNQ1 potassium channel | P51787 | hit rate 0.35% among 310,000 | B-score at 10 µM | CHO-K1 KCNQ1, thallium flux FluxOR fluorescence; active compounds read high | AID 2648;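 active means fluorescence ratio B-score, a plate-corrected score, at least three library SD, with initial intensity B-score within 5 SD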
Target sequence (P51787 whole entry, looked up): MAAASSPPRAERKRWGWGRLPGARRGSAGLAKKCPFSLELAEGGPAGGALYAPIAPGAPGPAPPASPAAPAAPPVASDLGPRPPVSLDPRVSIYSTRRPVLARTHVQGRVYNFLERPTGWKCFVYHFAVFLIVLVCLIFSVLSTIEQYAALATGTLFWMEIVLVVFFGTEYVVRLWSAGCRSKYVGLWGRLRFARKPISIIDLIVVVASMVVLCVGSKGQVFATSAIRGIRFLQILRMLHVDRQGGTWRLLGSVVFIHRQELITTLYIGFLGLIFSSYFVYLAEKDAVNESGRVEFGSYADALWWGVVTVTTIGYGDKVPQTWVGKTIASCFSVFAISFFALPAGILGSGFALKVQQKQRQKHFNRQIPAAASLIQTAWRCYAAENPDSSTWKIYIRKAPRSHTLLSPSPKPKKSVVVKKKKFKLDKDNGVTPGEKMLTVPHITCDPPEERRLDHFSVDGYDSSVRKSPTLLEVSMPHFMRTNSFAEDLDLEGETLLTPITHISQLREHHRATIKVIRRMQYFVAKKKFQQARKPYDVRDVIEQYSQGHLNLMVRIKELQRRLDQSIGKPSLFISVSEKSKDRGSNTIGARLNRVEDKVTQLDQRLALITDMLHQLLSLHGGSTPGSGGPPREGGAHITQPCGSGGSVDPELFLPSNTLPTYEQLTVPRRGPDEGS
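Material: CHO-K1 cells stably expressing KCNQ1. Medium: assay buffer for compound exposure, DMSO matched across wells. Reagent: K+/Tl+ depolarizing stimulus. Compound dosing: single-concentration screen. Times: 37 °C overnight plating, 90-min dark dye load, 20-min compound pretreatment. Technique: FluxOR Tl+ flux fluorescence.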
KCNQ1 inh = blocks the human KCNQ1 potassium channel. P51787. CHO-K1 KCNQ1, FluxOR thallium flux fluorescence; active compounds read high. B-score at 10 µM. hit rate 1.3% among 310,000. AID 2642;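 active means compounds whose thallium flux B-score, printed positive for inhibition, exceeds three library SD while starting fluorescence stays within three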;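 further: channel opened by potassium depolarization with thallium stimulus after 20 min compound exposure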
KCNK9 block conf = human KCNK9 inhibitor confirmation; shares compounds with KCNK9 block; HEK293 KCNK9 cells, FluxOR thallium flux fluorescence; inhibition, % at 10 µM; hit rate 43% among 4,900; AID 492992;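 active means thallium signal inhibited by more than 5 SD of the compound-free buffer control wells, on both duplicate plates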
Kir2-1 spec = tests whether KCNK9 modulators also affect mouse Kir2.1; shares compounds with KCNK9 block; Kir2.1 cells, FluxOR thallium flux fluorescence; inhibition, % at 10 µM; hit rate 4% among 4,900; AID 492993;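 active means thallium signal drop more than 5 SD beyond the mean of the no-compound control wells, seen in both duplicate plates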;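 further: signal is fluorescence rise after thallium addition divided by baseline fluorescence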
KCNK9 uninduced = non-induced cell nonspecific activity of KCNK9 modulators; shares compounds with KCNK9 block; non-induced KCNK9-HEK293, FluxOR thallium flux; inhibition, % at 10 µM; hit rate 40% among 4,900; AID 492997;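 active means thallium signal drop beyond 5 SD of the untreated control mean, on both duplicate plates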
Of the large screens only hits and unclear results are named; the others gave an inactive call (follow-up assays come after a bar, where shown). This is a sample that favours compounds with a hit; in the whole collection about 3.7% have one here.

O=C(Nc1ccccc1)c1ccccc1OCc1cccc([N+](=O)[O-])c1	KCNK9 block -11.8 | KCNK9 block conf inactive | Kir2-1 spec inactive | KCNK9 uninduced 28.5%
CCOC(=O)N1CCN(C(=O)CCCCn2c(=S)[nH]c3ccsc3c2=O)CC1	none
Cc1ccsc1/C=N/N1CCN(C2c3ccccc3-c3ccccc32)CC1	none | KCNK9 block conf inactive | Kir2-1 spec inactive | KCNK9 uninduced 27.0%
CS(=O)(=O)Nc1cccc(C2=NN(C(=O)CCCC(=O)O)C(c3cccs3)C2)c1 (configuration not stated)	none
CCc1ccc(CN(C)C(=O)c2cc(COc3ccc(-n4cncn4)cc3)on2)cc1	none
Cc1ccccc1Nc1ncnc2c1cnn2-c1ccccc1	KCNK9 block -9.46 | KCNK9 block conf inactive | Kir2-1 spec inactive | KCNK9 uninduced inactive
CCOc1ccc(NC(=S)N2CCC(NC(=O)c3ccco3)CC2)cc1	none
O=C(c1cc(COc2cccc(C(F)(F)F)c2)on1)N1CCC(c2ccccc2)CC1	none
CCCNS(=O)(=O)c1cc2c(cc1Br)CCN2C(=O)CC	none (no result: hERG rescue, KCNK9 block, Kir21 inh, KCNQ1 act, KCNQ1 inh)
CC(C)=CCC12Oc3cc(O)ccc3C1(O)Oc1cc3c(c(O)c1C2=O)C=CC(C)(C)O3 (configuration not stated)	KCNK9 block -8.26 (no result: KCNK3 block) | KCNK9 block conf inactive | Kir2-1 spec inactive | KCNK9 uninduced 24.5%
COc1cccc(COCCN2CCN(S(=O)(=O)c3ccc(C)cc3)CCC2=O)c1	none | KCNK9 block conf inactive | Kir2-1 spec inactive | KCNK9 uninduced inactive
CC1COC(C)(CC(=O)NN2C(=O)c3ccccc3C2=O)O1 (configuration not stated)	none
O=S(=O)(c1ccc2c(c1)CCCC2)N1CCNCC1	none (no result: hERG rescue, KCNK9 block, Kir21 inh, KCNQ1 act, KCNQ1 inh)
O=C(CSc1ccc2ccccc2n1)c1ccc2c(c1)OCO2	KCNK9 block -8.31 | KCNK9 block conf 39.0% | Kir2-1 spec inactive | KCNK9 uninduced 36.5%
CCOC(=O)C1CCN(C(=O)NS(=O)(=O)c2ccc(C)cc2)CC1	none
COc1cccc(CN2CCN(C(=O)c3cc(-c4ccccn4)nc4ccc(Cl)cc34)CC2)c1	none | KCNK9 block conf inactive | Kir2-1 spec inactive | KCNK9 uninduced inactive
Cc1cccc(C(=O)N2CCCC(N3CCN(c4ccccc4F)CC3)C2)n1 (configuration not stated)	none
COC(=O)c1sccc1NC(=S)N1CCN(c2ccccc2)CC1	none
CCOC(=O)Cn1c(S(=O)(=O)Cc2ccc(F)cc2)nc(-c2ccccc2)c1-c1ccccc1	KCNK9 block -9.1 | KCNK9 block conf 34% | Kir2-1 spec inactive | KCNK9 uninduced 39%
CCc1ccc(/C=C2\SC(=S)N(CCCC(=O)Nc3ccc(C(=O)O)cc3)C2=O)cc1	none | KCNK9 block conf inactive | Kir2-1 spec inactive | KCNK9 uninduced inactive
COc1ccc(-c2csc(NC(C)c3nc4cc(Cl)c(N5CCCCC5)cc4n3CCOCCO)n2)cc1 (configuration not stated)	none
COC(=O)N/N=C(\C)c1ccc(-n2ccnc2)cc1	none
O=C(Nc1ccc(C(F)(F)F)cc1Cl)c1ccc(Cn2cc(Br)cn2)o1	KCNK9 block -12 | KCNK9 block conf 37% | Kir2-1 spec inactive | KCNK9 uninduced 46%
CCOC(=O)C1C(=O)C=C(c2cccs2)CC1c1ccccc1 (configuration not stated)	none
O=S(=O)(N1CCCCC1)n1c(Cc2ccccc2)nc2ccccc21	KCNK9 block -20.7 | KCNK9 block conf 76.0% | Kir2-1 spec inactive | KCNK9 uninduced 42.0%
OC(CN1CCCCC1)c1ccc2c3c(cccc13)CC2 (configuration not stated)	none (no result: hERG rescue, KCNK9 block, Kir21 inh, KCNQ1 act, KCNQ1 inh)
CC1CCN(CCCN2C(=O)C3C(C(=O)Nc4ccc(Cl)cc4)C4C=CC3(O4)C2C(=O)NC2CCCCC2)CC1 (configuration not stated)	none
CCOC(=O)Cn1cnc2scc(-c3ccc(C)c(C)c3)c2c1=O	none | KCNK9 block conf inactive | Kir2-1 spec inactive | KCNK9 uninduced inactive
O=C(CSc1nccc(-c2cccs2)n1)Nc1ccc(F)c(Cl)c1	KCNK9 block -8.2 | KCNK9 block conf inactive | Kir2-1 spec inactive | KCNK9 uninduced 37%
CCS(=O)(=O)c1ccc(O)c(NC(=O)c2cc(-c3ccccn3)nc3ccccc23)c1	none (no result: hERG rescue, KCNK9 block, Kir21 inh, KCNQ1 act, KCNQ1 inh)
CC(=O)c1cccc(NC(=O)CN2C(=O)NC(C)(C)C2=O)c1	none (no result: hERG rescue, KCNK9 block, Kir21 inh, KCNQ1 act, KCNQ1 inh)
COc1ccccc1CNC(=O)CSCc1cnn(-c2ccccc2)c1-n1cccc1	Kir21 inh -5.8 | KCNK9 block conf inactive | Kir2-1 spec inactive | KCNK9 uninduced inactive
Cc1cccc(NCc2nc(SCC(=O)Nc3ccccc3)n[nH]2)c1	none
CC(C)C1COC(c2cccn2Cc2ccccc2Cl)=N1 (configuration not stated)	none | KCNK9 block conf inactive | Kir2-1 spec inactive | KCNK9 uninduced 30%
CCCCCC(=O)Nc1ccccc1N1CCN(c2ccccc2)CC1	KCNK9 block -13, KCNK3 block -11 | KCNK9 block conf 49% | Kir2-1 spec inactive | KCNK9 uninduced 36%
COc1ccc(C(=O)Nc2cc(OC)ccc2OC)cc1	none
COC(=O)[C@]1(CC(C)C)N[C@H](c2ccc(-c3ccc(F)cc3)c(OC)c2)[C@@H]2C(=O)N(C)C(=O)[C@@H]21	KCNK9 block -9.14 | KCNK9 block conf 38.0% | Kir2-1 spec inactive | KCNK9 uninduced 38.5%
c1ccc(COc2cccc(CN3CCN(c4ccccn4)CC3)c2)cc1	KCNK9 block -9.1 | KCNK9 block conf 35% | Kir2-1 spec inactive | KCNK9 uninduced 27%
Cc1ccc(O)c(C(=O)CC(=O)c2ccc(C(C)(C)C)cc2)c1	none | KCNK9 block conf inactive | Kir2-1 spec inactive | KCNK9 uninduced inactive
S=c1[nH]nc(-c2cccs2)n1C1CCCCC1	none
CCOC(=O)C1=C(C)N=C2SC(C)C(=O)N2C1c1cccc(F)c1 (configuration not stated)	KCNK9 block -16.6, KCNQ1 inh 6 | KCNK9 block conf 64.5% | Kir2-1 spec inactive | KCNK9 uninduced 60.5%
O=C(N/N=C/c1c(F)cccc1Cl)c1ccc(Cn2cc(Br)cn2)o1	none
COc1ccc(CNC(=O)C[C@H]2C(=O)N(c3ccccc3)C[C@@H]2Cc2ccccc2)cc1	KCNK9 block -9.91 | KCNK9 block conf 59.5% | Kir2-1 spec inactive | KCNK9 uninduced inactive
CCc1ccc(C(=O)N2CCC(c3nc4ccccc4s3)CC2)cc1	none | KCNK9 block conf inactive | Kir2-1 spec inactive | KCNK9 uninduced inactive
